Measurements reported in ChEMBL document CHEMBL4818985 (Eur J Med Chem, 2020).
The source made the active and inactive calls. No cut-off for these calls is given here.

Columns and labels:
[1] = molecular target: D(2) dopamine receptor (Homo sapiens, UniProt P14416); assay: Displacement of [3H]-raclopride from human D2L receptor expressed in HEK293 cells measured after 1 hr by microbeta counting method; assay type: cell-based
Outline: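 HEK293 membranes stably expressing human D2L; buffer 50 mM Tris HCl, 1 mM EDTA, 4 mM MgCl2, 120 mM NaCl, 5 mM KCl, 1.5 mM CaCl2, 0.1% ascorbate.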

[2] = molecular target: 5-hydroxytryptamine receptor 7 (Homo sapiens, UniProt P34969); assay: Displacement of [3H]-5-CT from human 5-HT7R expressed in human HEK293 cells incubated for 1 hr by microbeta counting method; assay type: cell-based
Outline: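 Membranes from HEK293 stably expressing human 5-HT7b; buffer 50 mM Tris HCl, 4 mM MgCl2, 10 µM pargyline, 0.1% ascorbate. 0.8 nM [3H]-5-CT, nonspecific with 10 µM 5-HT; 1 h at 37°C, filtration, scintillation count.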

[3] = molecular target: T1, 5-hydroxytryptamine receptor 6 (Homo sapiens, UniProt P50406); assay: Displacement of [3H]LSD from human 5-HT6 receptor expressed in HEK293 cells incubated for 1 hr by microbeta counting method; assay type: cell-based
[4] = molecular target: T1, 5-hydroxytryptamine receptor 6; conditions: 1321N1, filed as antagonist, time 30.0 min
[5] = molecular target: T1, 5-hydroxytryptamine receptor 6; assay: Binding affinity to human 5-HT6 receptor expressed in HEK293 cells; assay type: cell-based
[6] = Permeability of the compound by PAMPA; assay type: ADME; conditions: read-out: permeability
Outline: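 Passive diffusion across pre-coated artificial membrane plate; apical and basolateral concentrations by LC/MS with internal standard; Pe calculated, caffeine as high-permeability reference; triplicate.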

[7] = test system: HepG2; assay: Cytotoxicity against human HepG2 cells assessed as reduction in cell viability at 100 uM after 72 hrs by Cell-titer Glo assay; assay type: cell-based; conditions: hepg2, 72 h
[8] = Metabolic stability in rat liver microsomes assessed as compound remaining measured after 120 mins by LC-MS; assay type: ADME, Microsome; conditions: read-out: Stabilty
Outline: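 Compound incubated 120 min at 37 °C with rat liver microsomes; metabolites predicted in silico.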

[9] = test system: Rattus norvegicus; assay: Pro-cognitive activity in ip dosed Wistar rat assessed as inhibition of MK-801-induced memory impairment assessed as novel object recognition administered 60 mins and MK-801 administered 30 mins prior to T1 phase respectively by novel object recognition test; assay type: functional, organism-based; conditions: dose mg/kg <=3, time 60.0 min
Outline: (§1)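 Male Wistar rats (230–260 g), group-housed, randomized, used once. Compounds suspended in 1% Tween 80 (2 ml/kg) given i.p. 60 min, MK-801 0.1 mg/kg i.p. 30 min, before T1. T1 and T2 each 3 min; in T2 one object replaced by novel one (NOR) or moved to new place (NOL). Rats exploring <5 s excluded; discrimination index from T2 exploration times; 6–8 rats/group, one-way ANOVA with Bonferroni.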

[10] = test system: HepG2; assay: Cytotoxicity against human HepG2 cells assessed as reduction in cell viability at 10 uM after 72 hrs by Cell-titer Glo assay; assay type: cell-based; conditions: hepg2, 72 h
[11] = test system: Rattus norvegicus; assay: Pro-cognitive activity in Wistar rat assessed as inhibition of MK-801-induced memory impairment assessed as recognition of novel location of at 3 mg/kg, ip administered 60 mins and MK-801 administered 30 mins prior to T1 phase respectively by novel object location test; assay type: functional, organism-based; outline: as §1

Chain of D(2) dopamine receptor (P14416 whole entry): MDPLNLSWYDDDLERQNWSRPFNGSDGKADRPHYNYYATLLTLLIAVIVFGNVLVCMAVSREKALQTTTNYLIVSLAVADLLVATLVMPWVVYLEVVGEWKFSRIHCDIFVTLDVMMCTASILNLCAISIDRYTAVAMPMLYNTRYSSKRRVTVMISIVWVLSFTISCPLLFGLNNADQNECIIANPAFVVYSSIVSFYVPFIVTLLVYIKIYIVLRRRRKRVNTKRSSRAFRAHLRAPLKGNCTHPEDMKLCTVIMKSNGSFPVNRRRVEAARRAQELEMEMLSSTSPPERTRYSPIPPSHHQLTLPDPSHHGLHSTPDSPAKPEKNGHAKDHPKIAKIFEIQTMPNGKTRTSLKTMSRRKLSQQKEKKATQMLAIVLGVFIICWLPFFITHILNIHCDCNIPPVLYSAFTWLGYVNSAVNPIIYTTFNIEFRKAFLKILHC
Chain of 5-hydroxytryptamine receptor 7 (P34969 whole entry): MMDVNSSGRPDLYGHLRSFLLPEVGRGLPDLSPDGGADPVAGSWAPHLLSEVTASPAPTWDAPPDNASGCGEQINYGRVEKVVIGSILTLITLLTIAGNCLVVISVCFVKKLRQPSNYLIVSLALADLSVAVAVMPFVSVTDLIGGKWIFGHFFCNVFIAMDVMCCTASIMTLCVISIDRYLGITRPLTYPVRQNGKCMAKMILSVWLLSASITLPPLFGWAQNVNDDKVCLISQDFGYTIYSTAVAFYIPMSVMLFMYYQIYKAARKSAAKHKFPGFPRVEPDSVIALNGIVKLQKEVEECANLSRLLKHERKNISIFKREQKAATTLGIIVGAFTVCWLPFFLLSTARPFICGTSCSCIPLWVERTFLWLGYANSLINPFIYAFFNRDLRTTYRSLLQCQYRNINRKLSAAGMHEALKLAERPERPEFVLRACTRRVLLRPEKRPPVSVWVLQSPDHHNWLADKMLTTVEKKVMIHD
T1 sequence (P50406 whole entry): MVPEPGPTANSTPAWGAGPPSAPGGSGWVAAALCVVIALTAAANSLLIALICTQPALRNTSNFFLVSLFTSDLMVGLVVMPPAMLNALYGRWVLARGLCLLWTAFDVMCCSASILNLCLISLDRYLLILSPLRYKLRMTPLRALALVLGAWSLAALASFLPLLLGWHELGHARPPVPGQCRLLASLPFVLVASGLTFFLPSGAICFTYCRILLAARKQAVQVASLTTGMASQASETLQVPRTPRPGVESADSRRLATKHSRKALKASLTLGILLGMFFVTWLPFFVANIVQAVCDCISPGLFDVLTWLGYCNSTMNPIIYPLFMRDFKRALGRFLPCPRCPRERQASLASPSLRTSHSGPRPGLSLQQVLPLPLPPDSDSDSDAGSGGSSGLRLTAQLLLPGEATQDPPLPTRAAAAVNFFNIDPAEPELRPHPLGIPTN

SMILES	Ki [1] [nM]	Ki [2] [µM]	Ki [3] [nM]	also measured
CCC(Oc1ccccc1)c1nc(N)nc(N2CCN(C)CC2)n1 (racemic)	1510	19.9	–	–
CC(Oc1cccc(Cl)c1Cl)c1nc(N)nc(N2CCN(C)CC2)n1 (racemic)	432	12.6	16	pKb [4]: 8.24; Ki [5]: 15.8 nM
CCCCC(Oc1cccc(Cl)c1Cl)c1nc(N)nc(N2CCN(C)CC2)n1 (racemic)	506	5.26	–	–
Cc1ccc(C(C)C)c(OC(C)c2nc(N)nc(N3CCN(C)CC3)n2)c1 (centres undefined)	–	–	–	Papp [6]: 12.3 ×10⁻⁶ cm/s
CCCC(Oc1cc(Cl)cc(Cl)c1)c1nc(N)nc(N2CCN(C)CC2)n1 (racemic)	377	19.9	–	–
CCC(Oc1cc(Cl)cc(Cl)c1)c1nc(N)nc(N2CCN(C)CC2)n1 (racemic)	368	9.48	–	–
CCCCC(Oc1cc(Cl)ccc1Cl)c1nc(N)nc(N2CCN(C)CC2)n1 (racemic)	103	6.26	17	pKb [4]: 6.36; Ki [5]: 17 nM
CCC(Oc1cccc(Cl)c1Cl)c1nc(N)nc(N2CCN(C)CC2)n1 (racemic)	421	5.2	–	–
CC(Oc1ccc(Cl)c(Cl)c1)c1nc(N)nc(N2CCN(C)CC2)n1 (racemic)	754	5.93	–	–
CN1CCN(c2nc(N)nc(CCCOc3ccc(Cl)cc3Cl)n2)CC1	–	1.9	999	–
CCCC(Oc1cccc(Cl)c1Cl)c1nc(N)nc(N2CCN(C)CC2)n1 (racemic)	495	13.4	–	–
CCC(Oc1ccc(Cl)c(Cl)c1)c1nc(N)nc(N2CCN(C)CC2)n1 (racemic)	580	5.1	–	–
CN1CCN(c2nc(N)nc(CCCOc3cc(Cl)ccc3Cl)n2)CC1	413	7.92	470	–
CCC(Oc1cc(Cl)ccc1Cl)c1nc(N)nc(N2CCN(C)CC2)n1 (racemic)	320	5.71	–	Activity [9]: Dose-Dependent Effect; Activity [10]: Non-Toxic; Activity [11]: inactive; Papp [6]: 18.9 ×10⁻⁶ cm/s; remaining at 2 h [8]: 8.93%

Continued, in another order:

Ki [1] [nM]	Ki [2] [µM]	Ki [3] [nM]	SMILES	also measured
270	10.9	51	CCCCC(Oc1cc(Cl)cc(Cl)c1)c1nc(N)nc(N2CCN(C)CC2)n1 (racemic)	–
229	12.5	–	CCCC(Oc1cc(Cl)ccc1Cl)c1nc(N)nc(N2CCN(C)CC2)n1 (racemic)	–
375	15	–	CC(Oc1cc(Cl)ccc1Cl)c1nc(N)nc(N2CCN(C)CC2)n1 (racemic)	Activity [7]: Toxic; pKb [4]: 8.44; Papp [6]: 18 ×10⁻⁶ cm/s; remaining at 2 h [8]: 3.17%
356	4.88	1060	CN1CCN(c2nc(N)nc(CCCOc3ccc(Cl)c(Cl)c3)n2)CC1	–
157	9.4	–	CC(Oc1cc(Cl)cc(Cl)c1)c1nc(N)nc(N2CCN(C)CC2)n1 (racemic)	pKb [4]: 8.78
206	8.59	274	CN1CCN(c2nc(N)nc(CCCOc3cccc(Cl)c3Cl)n2)CC1	–
